Reference: the RNAGym collection of RNA variant scans (doi:10.1126/science.aae0568)
This sample holds only a part of the variants without activity.

B1: tRNA (parent)
chain: GUUCCGUUGGCGUAAUGGUAACGCGUCUCCCUCCUAAGGAGAAGACUGCGGGUUCGAGUCCCGUACGGAACG

Variants of: B1
Assay: yeast fitness relative to wild type (ratio to wild type); higher = fitter; tRNA-Arg(CCU), competitive growth, 37 C, YPD
Method in brief: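 The tRNA-Arg(CCU) gene variants were made by chemical synthesis with a 3% per-site mutation rate at 69 sites and inserted at the native genomic locus of Saccharomyces cerevisiae. After pooling, the strains were competed in YPD at 37°C for 24 hours in six parallel replicates. Gene amplicons from the start population and each end population were read by 100-nucleotide paired-end sequencing, and Darwinian fitness relative to wild type was taken from genotype frequency changes. Genotypes needed ≥ 100 starting reads, and estimates < 0.5 were set to 0.5.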

Row | Variant | yeast fitness
1 | A14G C24A C34G G38C | ≤ 0.5
2 | A14C U64A | 0.651
3 | A14C U32G U64C | 0.532
4 | A14G C24G C31U U47C C55A | ≤ 0.5
5 | A14G C31G U54G A57C C62U | ≤ 0.5
6 | A14C U19A G39C | ≤ 0.5
7 | A14C U16C A40U G51C A69C | 0.639
8 | A14C G41A A43C | ≤ 0.5
9 | A14G A21C C30G C55G G67U | 0.534
10 | A14G C46G A69U | 0.861
11 | A14G C31G A37U | 0.533
12 | A14G A20U U35C G38A A43C | 0.635
13 | A14G C22U C46G C60G | ≤ 0.5
14 | A14G C24U G51A | ≤ 0.5
15 | A14G A21C C30G C55G C66U G67A | ≤ 0.5
16 | A14G A21U U59A | ≤ 0.5
17 | A14G A37U A65C | 0.543
18 | A14C U19C C27A G41C A42U C66U | 0.582
19 | A14C U26A C29U C49U | ≤ 0.5
20 | A14G C30G A36C A69U | ≤ 0.5
21 | A14G A15C U53G C60U | ≤ 0.5

Row | Variant | yeast fitness
22 | A14G C46A A57G | 0.743
23 | A14G C30A G50A G51A A69G | ≤ 0.5
24 | A14G C24G A65C | ≤ 0.5
25 | A14G C27G C31A C33G C49U G58C | ≤ 0.5
26 | A14G A57U | 0.563
27 | A14G A57G | 0.905
28 | A14C U47C C55U G68C | ≤ 0.5
29 | A14C U28A | 0.618
30 | A14G A45G A65U G68C | ≤ 0.5
31 | A14G C31G C46G | 0.577
32 | A14G C24U G63C | ≤ 0.5
33 | A14G A21C C33A A43U C62U | 0.558
34 | A14G A15G A45U C62U | ≤ 0.5
35 | A14G C34U A40G | 0.541
36 | A14G C24G A36C A70C | ≤ 0.5
37 | A14C U47A G52A | ≤ 0.5
38 | A14G C33U | 0.616
39 | A14G C33G | ≤ 0.5
40 | A14G C33A | 0.516
41 | A14G C24G A42C | 0.512
42 | A14G A20U A40G U54C | ≤ 0.5

Row | Variant | yeast fitness
43 | A14G A21G C27U A45C G48C | ≤ 0.5
44 | A14G A20U A36U G51C G52C | ≤ 0.5
45 | A14C G25A C66U | 0.541
46 | A14C G68A | 0.712
47 | A14C U26C C29U A43G | 0.59
48 | A14G C31U A42U A69U | 0.544
49 | A14G C29U A57C | ≤ 0.5
50 | A14C G51A | 0.714
51 | A14C U35C A57U | ≤ 0.5
52 | A14C G41A | 0.553
53 | A14G A42C | 0.762
54 | A14G A42G | 0.778
55 | A14C G23A C34A C49G | ≤ 0.5
56 | A14C G18C G41C | 0.662
57 | A14C U28A A42U | ≤ 0.5
58 | A14G C62U G68C | ≤ 0.5
59 | A14G C46G G51C | ≤ 0.5
60 | A14G C31U C55A G67A A70G | ≤ 0.5
61 | A14G A15U U35C | ≤ 0.5
62 | A14G C22G U35G A40C A70U | ≤ 0.5
63 | A14G C24A G25A C31A | ≤ 0.5

Row | Variant | yeast fitness
64 | A14G C30U C46U G50A | 0.602
65 | A14G C46U G50C C55U A57U C62G | 0.571
66 | A14G C49U | 0.908
67 | A14G C49G | 0.815
68 | A14C G25A C29G A45U C62A A70C | ≤ 0.5
69 | A14G C30A C34G C62U | ≤ 0.5
70 | A14G A43U A65U | 0.748
71 | A14G C31U C49U | 0.809
72 | A14G C31U C49A | ≤ 0.5
73 | A14C G50U | 0.708
74 | A14C G50A | 0.612
75 | A14G C29U C62U A70U | 0.536
76 | A14G C34G A43C A70G | ≤ 0.5
77 | A14C U28A G44A C55A | ≤ 0.5
78 | A14C U32G G39C | ≤ 0.5
79 | A14G C24A U26A C27G U32C C60U | ≤ 0.5
80 | A14G C30U A43C G52A | ≤ 0.5
81 | A14C G25C C27G C34U U35A G38A G56A U59G | ≤ 0.5
82 | A14G C30A A45G C60G | 0.668
83 | A14G C29U C31U C33U | 0.543
